The values that follow come from ChEMBL document CHEMBL4428079, “Modulation of Backbone Flexibility for Effective Dissociation of Antibacterial and Hemolytic Activity in Cyclic Peptides” (ACS Med Chem Lett, 2016).

≈ marks a conversion by molar mass, not a printed value. Calls of active or inactive are those of the source. No cut-off for these calls is given here. Bridge positions count the residues as written; N and C are the ends. Square brackets hold non-standard residues; d marks the D form. Peptide text beside a SMILES is read from it. Bip = N[C@@H](Cc1ccc(-c2ccccc2)cc1)C(=O)O; 2Nal = N[C@@H](Cc1ccc2ccccc2c1)C(=O)O; Dab = NCC[C@H](N)C(=O)O; AEEA = NCCOCCOCC(=O)O; Aoc = NCCCCCCCC(=O)O; Ahx = NCCCCCC(=O)O; AEA = NCCOCC(=O)O; GABA = NCCCC(=O)O

In assay [1] the test system is Klebsiella pneumoniae. The assay can be described thus: Antimicrobial activity against multiple drug resistant-Klebsiella pneumoniae ATCC 700603 after 18 hrs by tube microdilution method. In kind it is functional. Particulars: Klebsiella pneumoniae, 700603, 18 h. In general terms: Broth dilution looks for growth in wells or tubes with falling amounts of substance.

The subject of assay [2] is Acinetobacter baumannii. Put plainly: Antimicrobial activity against multiple drug resistant-Acinetobacter baumannii ATCC BAA-1605 after 18 hrs by tube microdilution method. In kind it is functional. Particulars: ATCC BAA-1605, 18 h.
For assay [3], the system named is Erythrocyte. Put plainly: Hemolytic activity in human RBC after 1 hr by microplate reader method. It counts as ADME, cell-based.
Assay [4] deals with Pseudomonas aeruginosa. Put plainly: Antimicrobial activity against Pseudomonas aeruginosa ATCC 27853 after 18 hrs by tube microdilution method. In kind it is functional. Conditions: ATCC 27853, 18 h.
Assay [5] deals with Escherichia coli. The assay can be described thus: Antimicrobial activity against Escherichia coli ATCC 25922 after 18 hrs by tube microdilution method. In kind it is functional. Particulars: ATCC 25922, 18 h.
In assay [6] the test system is Enterococcus faecium. Put plainly: Antimicrobial activity against vancomycin-resistant Enterococcus faecium ATCC 700221 after 18 hrs by tube microdilution method. Particulars: ATCC 700221, 18 h. It counts as functional.
The test system of assay [7] is Staphylococcus aureus. The assay can be described thus: Antimicrobial activity against methicillin-resistant Staphylococcus aureus ATCC 33591 after 18 hrs by tube microdilution method. It counts as functional. Particulars: ATCC 33591, 18 h.
In assay [8] the test system is Lipid bilayer. Put plainly: Binding affinity to DOPE/DOPG large unilamellar vesicles in 3:1 ratio assessed as exciton split measured at 225 nanometer in NaHCO3 buffer.
The subject of assay [9] is Staphylococcus aureus. The assay can be described thus: Bactericidal activity against Staphylococcus aureus ATCC 29213 assessed as reduction in bacterial burden at 32 uM measured up to 3.5 hrs by time kill kinetic study. It counts as functional. In short, it runs like this: (§1)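 Time-course kill assay against S. aureus ATCC 29213 with peptide at 32 μM. Viable cell count was followed over time as colony counts, with a final sampling at 24 h.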

For assay [10], the system named is Staphylococcus aureus. The assay can be described thus: Bactericidal activity against Staphylococcus aureus ATCC 29213 assessed as reduction in bacterial burden at 32 uM after 24 hrs by time kill kinetic study. In kind it is functional, organism-based. In short, it runs like this: as §1
Assay [11] has as its system Lipid bilayer. The assay can be described thus: Membrane permeabilization in DOPC/POPG large unilamellar vesicles in 3:1 ratio assessed as sulforhodamine B release at 16 to 64 uM by fluorescence assay. In outline:
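Sulforhodamine B was entrapped at self-quenching concentration in LUVs of DOPC/POPG at 3:1. PE lipids were excluded, and palmitoyl replaced one oleyl chain for vesicle stability. Peptide was added at 16, 32 or 64 μM, and marker release was followed over time as fluorescence recovery on dye release and dilution.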

In assay [12] the test system is Staphylococcus aureus. The assay can be described thus: Bactericidal activity against Staphylococcus aureus ATCC 29213 assessed as reduction in bacterial burden at 32 uM measured up to 30 mins by time kill kinetic study. It counts as functional. In outline: as §1

As a reminder, the MIC is the lowest concentration that inhibits growth of the organism. A low value points to inhibition by little substance. As a reminder, the EC50 is the concentration at which the effect is half-maximal. A high value points to a need for much substance. `NCCCC[C@@H]1NC(=O)[C@H](CCCCN)NC(=O)[C@H](Cc2ccc3ccccc3c2)NC(=O)[C@H](CCCCN)NC(=O)[C@@H](CC(N)=O)NC(=O)[C@H](CCCCN)NC(=O)[C@H](Cc2ccc3ccccc3c2)NC(=O)CCCCCCCCCNC(=O)[C@H](Cc2ccc(-c3ccccc3)cc2)NC1=O`: the MIC in assay [1] was greater than 64 µM; in [2], 16 µM (≈ 22.6 µg/mL); in assay [4], greater than 64 µM; in [5], 16 µM (≈ 22.6 µg/mL); in assay [6] it was 8 µM (≈ 11.3 µg/mL); in [7] it was 16 µM (≈ 22.6 µg/mL). In assay [3], this molecule gave an EC50 of 5 µM.

On to `NCCCC[C@@H]1NC(=O)[C@H](Cc2ccc3ccccc3c2)NC(=O)CCCCCCCCCNC(=O)[C@H](Cc2ccc(-c3ccccc3)cc2)NC(=O)[C@H](CCCCN)NC(=O)[C@H](CCCCN)NC(=O)[C@H](Cc2ccc3ccccc3c2)NC(=O)[C@H](CCCCN)NC(=O)[C@H](CC(N)=O)NC1=O`, for which the outcome in assay [8] was Active.

Consider `NCCCC[C@@H]1NC(=O)[C@H](CCCCN)NC(=O)[C@H](Cc2ccc3ccccc3c2)NC(=O)[C@H](CCCCN)NC(=O)[C@H](CC(N)=O)NC(=O)[C@H](CCCCN)NC(=O)[C@H](Cc2ccc3ccccc3c2)NC(=O)[C@@H](N)CCCCNC(=O)[C@H](Cc2ccc(-c3ccccc3)cc2)NC1=O` (H-K[2Nal]KNK[2Nal]KK[Bip]; lactam 1-C), for which the MIC is 64 µM (≈ 87.9 µg/mL) in [1]; greater than 64 µM in [2]; 16 µM (≈ 22 µg/mL) in [4]; 32 µM (≈ 43.9 µg/mL) in [5]; 2 µM (≈ 2.75 µg/mL) in assay [6]; 16 µM (≈ 22 µg/mL) in [7]. Also, the result in assay [8] was Active. Besides, the EC50 in assay [3] was greater than 300 µM.

Take `NCCCC[C@@H]1NC(=O)[C@H](CCCCN)NC(=O)[C@H](Cc2ccc3ccccc3c2)NC(=O)[C@H](CCCCN)NC(=O)[C@H](CC(N)=O)NC(=O)[C@H](CCCCN)NC(=O)[C@H](Cc2ccc3ccccc3c2)NC(=O)[C@@H](N)CCNC(=O)[C@H](Cc2ccc(-c3ccccc3)cc2)NC1=O` (H-[Dab][2Nal]KNK[2Nal]KK[Bip]; lactam 1-C): the MIC in [1] was 64 µM (≈ 86.1 µg/mL); in assay [2], greater than 64 µM; in [4], 32 µM (≈ 43 µg/mL); in assay [5], 64 µM (≈ 86.1 µg/mL); in assay [6], 2 µM (≈ 2.69 µg/mL); in assay [7], 16 µM (≈ 21.5 µg/mL). In addition, the result in [8] and in assay [10] was Active. In assay [3], this molecule had an EC50 greater than 300 µM. Besides, in [9], the LCK was found to be 3.

For the molecule `NCCCC[C@@H]1NC(=O)[C@H](Cc2ccc3ccccc3c2)NC(=O)COCCOCCNC(=O)[C@H](Cc2ccc(-c3ccccc3)cc2)NC(=O)[C@H](CCCCN)NC(=O)[C@H](CCCCN)NC(=O)[C@H](Cc2ccc3ccccc3c2)NC(=O)[C@H](CCCCN)NC(=O)[C@H](CC(N)=O)NC1=O` (cyclo(K[2Nal]KK[Bip][AEEA][2Nal]KN)), the minimum inhibitory concentration (MIC) is 64 µM (≈ 88.9 µg/mL) in [1]; 16 µM (≈ 22.2 µg/mL) in assay [2]; 32 µM (≈ 44.5 µg/mL) in assay [4]; 64 µM (≈ 88.9 µg/mL) in assay [5]; 2 µM (≈ 2.78 µg/mL) in assay [6]; 16 µM (≈ 22.2 µg/mL) in assay [7]. Moreover, the outcome in [8] was inactive. The same molecule returned an EC50 in assay [3] greater than 300 µM. The outcome in [11] was Active.

Consider `NCCCC[C@@H]1NC(=O)[C@H](Cc2ccc3ccccc3c2)NC(=O)CNC(=O)[C@H](Cc2ccc(-c3ccccc3)cc2)NC(=O)[C@H](CCCCN)NC(=O)[C@H](CCCCN)NC(=O)[C@H](Cc2ccc3ccccc3c2)NC(=O)[C@H](CCCCN)NC(=O)[C@H](CC(N)=O)NC1=O` (cyclo([2Nal]KK[Bip]G[2Nal]KNK)), for which the minimum inhibitory concentration (MIC) turned out to be 32 µM (≈ 41.7 µg/mL) in assay [1]; 32 µM (≈ 41.7 µg/mL) in assay [2]; 32 µM (≈ 41.7 µg/mL) in assay [4]; 32 µM (≈ 41.7 µg/mL) in assay [5]; 4 µM (≈ 5.21 µg/mL) in assay [6]; 8 µM (≈ 10.4 µg/mL) in [7]. Further, the result in assay [8], in [10] and in assay [11] was Active. This molecule displayed an EC50 in [3] of 45 µM.

For `NCCCC[C@@H]1NC(=O)[C@H](Cc2ccc3ccccc3c2)NC(=O)COCCNC(=O)[C@H](Cc2ccc(-c3ccccc3)cc2)NC(=O)[C@H](CCCCN)NC(=O)[C@H](CCCCN)NC(=O)[C@H](Cc2ccc3ccccc3c2)NC(=O)[C@H](CCCCN)NC(=O)[C@H](CC(N)=O)NC1=O` (cyclo([2Nal]KK[Bip][AEA][2Nal]KNK)), the MIC in assay [1] turned out to be 64 µM (≈ 86.1 µg/mL); in assay [2], 32 µM (≈ 43.1 µg/mL); in assay [4], 32 µM (≈ 43.1 µg/mL); in assay [5], 32 µM (≈ 43.1 µg/mL); in assay [6] it was 4 µM (≈ 5.38 µg/mL); in assay [7], 16 µM (≈ 21.5 µg/mL). Further, the result in [8] was Active. For the same molecule, the EC50 in assay [3] is greater than 300 µM.

Regarding `NCCCC[C@@H]1NC(=O)[C@H](Cc2ccc3ccccc3c2)NC(=O)CCCCCNC(=O)[C@H](Cc2ccc(-c3ccccc3)cc2)NC(=O)[C@H](CCCCN)NC(=O)[C@H](CCCCN)NC(=O)[C@H](Cc2ccc3ccccc3c2)NC(=O)[C@H](CCCCN)NC(=O)[C@H](CC(N)=O)NC1=O` (cyclo([2Nal]KK[Bip][Ahx][2Nal]KNK)), the minimum inhibitory concentration (MIC) is 8 µM (≈ 10.9 µg/mL) in [1]; 8 µM (≈ 10.9 µg/mL) in [2]; 16 µM (≈ 21.7 µg/mL) in assay [4]; 16 µM (≈ 21.7 µg/mL) in assay [5]; 2 µM (≈ 2.72 µg/mL) in assay [6]; 8 µM (≈ 10.9 µg/mL) in assay [7]. Moreover, the outcome in assay [8] was Active. For the same molecule, in assay [3], the midpoint of the response, the EC50, lay at 18 µM.

`NCCCC[C@@H]1NC(=O)[C@H](Cc2ccc3ccccc3c2)NC(=O)CCCCCCCNC(=O)[C@H](Cc2ccc(-c3ccccc3)cc2)NC(=O)[C@H](CCCCN)NC(=O)[C@H](CCCCN)NC(=O)[C@H](Cc2ccc3ccccc3c2)NC(=O)[C@H](CCCCN)NC(=O)[C@H](CC(N)=O)NC1=O` (cyclo([2Nal]KK[Bip][Aoc][2Nal]KNK)): the minimal inhibitory concentration (MIC) in [1] came to 16 µM (≈ 22.2 µg/mL); in assay [2] it was 16 µM (≈ 22.2 µg/mL); in assay [4], 16 µM (≈ 22.2 µg/mL); in assay [5], 16 µM (≈ 22.2 µg/mL); in assay [6], 2 µM (≈ 2.77 µg/mL); in assay [7] it was 4 µM (≈ 5.54 µg/mL). The result in [8] and in [11] was Active. In addition, the EC50 in [3] is 12 µM.

On to `NCCCC[C@@H]1NC(=O)[C@H](Cc2ccc3ccccc3c2)NC(=O)CCCNC(=O)[C@H](Cc2ccc(-c3ccccc3)cc2)NC(=O)[C@H](CCCCN)NC(=O)[C@H](CCCCN)NC(=O)[C@H](Cc2ccc3ccccc3c2)NC(=O)[C@H](CCCCN)NC(=O)[C@H](CC(N)=O)NC1=O` (cyclo([2Nal]KK[Bip][GABA][2Nal]KNK)), for which the minimal inhibitory concentration (MIC) was 32 µM (≈ 42.5 µg/mL) in [1]; 32 µM (≈ 42.5 µg/mL) in assay [2]; 32 µM (≈ 42.5 µg/mL) in assay [4]; 32 µM (≈ 42.5 µg/mL) in [5]; 4 µM (≈ 5.32 µg/mL) in assay [6]; 16 µM (≈ 21.3 µg/mL) in [7]. Also, the outcome in assay [8] and in assay [10] was Active. In addition, a half-maximal effect in assay [3] (EC50) was put at 155 µM. Further, in assay [12], the LCK is on record as 3.
